In general, IC50 refers to the concentration that inhibits the measured activity by half.

The source made the active and inactive calls. No cut-off for these calls is given here. Peptide text beside a SMILES is read from it. * marks the point of attachment. Cbz = O=C(OCc1ccccc1)*

Test [1] addresses Transcription factor p65 (Homo sapiens) (UniProt Q04206). Nature of the test: Inhibition of TNF-alpha-stimulated human NF-kappaB p65 RelA subunit nuclear translocation in HUVEC relative to control. The class given is cell-based. Summed up:
(§1)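 HUVEC (fewer than 8 passages) were seeded at 3,000 cells/well. Compounds were added in 8-point series, either from 10 µM final in media with 0.33% DMSO diluted 1:3, or from 8 µM diluted 1:2. After 3.5 h with compound, cells were stimulated with […] for 30 min. Cells were then fixed, permeabilized, stained with Hoechst and with anti-p65 plus an Alexa 647 secondary, and imaged automatically. IC50 is from curve fitting of one experiment run in triplicate, with BAY 11-7082 as the positive control.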

Test [2] concerns the target T1, NF-kappa-B inhibitor alpha (Homo sapiens) (UniProt P25963).
T1 sequence (whole entry): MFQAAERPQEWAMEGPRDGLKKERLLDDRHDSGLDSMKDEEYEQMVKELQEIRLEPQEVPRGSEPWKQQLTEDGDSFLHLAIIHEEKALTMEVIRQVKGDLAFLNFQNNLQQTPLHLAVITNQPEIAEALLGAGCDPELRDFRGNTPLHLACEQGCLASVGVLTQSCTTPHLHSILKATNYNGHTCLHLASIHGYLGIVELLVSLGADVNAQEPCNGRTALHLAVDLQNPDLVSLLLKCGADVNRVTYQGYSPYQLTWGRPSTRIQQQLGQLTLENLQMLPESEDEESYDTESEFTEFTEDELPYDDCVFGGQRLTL
Briefly: Induction of human IkappaBalpha stabilization in OCI-Ly3 cells by green light emiting IkappaBalpha-fused luciferase reporter gene assay relative to control. The class given is cell-based. Summed up:
(§2)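 The IκBα-CBG68 fusion (green luminescence) and the CBR control reporter (red) were induced with doxycycline. The read-out was green luminescence, and EC50 is given with % efficacy relative to the MG-132 positive control. Each experiment was a concentration titration run in duplicate with concentration-response curve fitting, and values are averages of two to three experiments.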
On the technique in general: In a reporter assay the amount or activity of a reporter protein is the signal.

Test [3] in a line: Inhibition of TNFalpha stimulated human NF-kappaB-mediated beta lactamase gene expression in HUVEC. The class given is cell-based.
Test [4] can be described thus: (§3) Cytotoxicity against NF-kappaB overexpressing human OCI-Ly3 cells after 4 hrs. The class given is functional, cell-based. The conditions noted are these: OCI-Ly3, 4 h.
For the next test, the system named is OCI-Ly3. The description is as §3. The class given is functional, cell-based.
Test [5] has as its target Transcription factor p65 (Homo sapiens) (UniProt Q04206). Briefly: Inhibition of TNF-alpha-stimulated human NF-kappaB p65 RelA subunit nuclear translocation in HUVEC. The gist of the method:
as §1

Another test concerns HUVEC. Briefly: Inhibition of human E3 ubiquitin ligase-mediated IkappaBalpha ubiquitination in HUVEC. Type of test: cell-based.
Test [6] deals with T1, NF-kappa-B inhibitor alpha (Homo sapiens). Nature of the test: Induction of human IkappaBalpha stabilization in OCI-Ly3 cells assessed as ratio of green light emiting IkappaBalpha-fused luciferase expression to red light emiting native luciferase expression. The class given is cell-based. Summed up: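 Dual-luciferase IκBα stabilization assay: doxycycline induces both an IκBα-CBG68 fusion (green luminescence) and a CBR control (red luminescence), and the red signal normalizes for nonspecific effects. EC50 comes from the green/red luminescence ratio. Each experiment was a concentration titration run in duplicate with concentration-response curve fitting, and values are averages of two to three experiments.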

For test [7] the target is unchanged. Nature of the test: Induction of human IkappaBalpha stabilization in OCI-Ly3 cells by green light emiting IkappaBalpha-fused luciferase reporter gene assay. Type of test: cell-based. Summed up:
as §2

Transcription factor p65 (Homo sapiens), sequence (Q04206 whole entry): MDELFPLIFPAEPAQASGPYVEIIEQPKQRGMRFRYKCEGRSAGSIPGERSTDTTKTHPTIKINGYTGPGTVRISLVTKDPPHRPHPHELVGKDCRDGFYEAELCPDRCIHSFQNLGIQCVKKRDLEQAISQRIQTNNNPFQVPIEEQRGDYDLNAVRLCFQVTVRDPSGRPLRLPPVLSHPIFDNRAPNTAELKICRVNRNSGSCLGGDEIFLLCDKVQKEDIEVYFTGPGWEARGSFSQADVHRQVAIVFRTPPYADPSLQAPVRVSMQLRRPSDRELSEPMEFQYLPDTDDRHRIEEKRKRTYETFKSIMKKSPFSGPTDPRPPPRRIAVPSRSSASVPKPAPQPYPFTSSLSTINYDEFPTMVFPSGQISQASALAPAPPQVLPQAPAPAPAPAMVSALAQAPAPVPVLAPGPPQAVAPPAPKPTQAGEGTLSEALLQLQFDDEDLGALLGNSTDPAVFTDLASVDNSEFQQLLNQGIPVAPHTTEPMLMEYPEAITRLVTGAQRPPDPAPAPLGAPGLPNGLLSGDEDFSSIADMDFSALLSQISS

On to `COc1cc(NS(=O)(=O)c2ccc(C)cc2N)c2ncccc2c1`, for which the Efficacy in test [1] was above 90%; in test [2], 90%. The IC50 in test [3] was 2 µM; in test [4], above 57 µM.
Take `O=S1(=O)Nc2c(ccc3cccnc23)-c2cc(Cl)ccc21`: the Efficacy in test [1] is above 90%; in [2], 66%. In test [3], this compound came in with an IC50 of 1.9 µM. Moreover, the result with OCI-Ly3 was inactive.
For `Cc1ccc2c(c1)-c1ccc3cccnc3c1NS2(=O)=O`, the Efficacy was above 90% in test [1] and 60% in [2]. The 50% inhibitory concentration (IC50) was 0.8 µM in [3] and above 57 µM in [4].
For `O=S1(=O)Nc2c(ccc3cccnc23)-c2cc(O)ccc21`, in [5], the outcome was inactive.
For `Cc1ccc2cccc(NS(=O)(=O)c3cccc([N+](=O)[O-])c3)c2n1`, the Efficacy in [1] is above 90%; in test [2] it was 110%. Besides, the half-maximal inhibitory concentration (IC50) in test [3] is 1 µM; in test [4], above 57 µM.
Turning to `O=S1(=O)Nc2c(ccc3cccnc23)-c2ccccc21`, the result in the test on HUVEC and with OCI-Ly3 was inactive. The Efficacy in test [1] is above 90%; in test [2], 120%. In test [3], this compound gave an IC50 of 3.4 µM.
For `Cc1ccc2cccc(NS(=O)(=O)c3ccc(C(F)(F)F)cc3[N+](=O)[O-])c2n1`, the Efficacy is above 90% in test [1] and 50% in test [2]. The figures for the IC50 in test [3] and in test [4] were 13 µM and above 57 µM, respectively.
Consider `COc1cc(NS(=O)(=O)c2ccc(C)cc2)c2nc(C)ccc2c1`, for which the Efficacy in [1] was above 90%; in test [2] it was 150%. Besides, the IC50 in test [3] and in test [4] was above 57 µM in each case.
Consider `COc1cc2ccc(C)nc2c2c1-c1cc(C)ccc1S(=O)(=O)N2`, for which the results for the Efficacy in test [1] and in test [2] were above 90% and 300%, respectively. The IC50 in test [3] is 1.1 µM; in [4], above 57 µM.
Turning to `O=S1(=O)Nc2c(ccc3cccnc23)-c2cc(F)ccc21`, the results for the Efficacy in test [1] and in test [2] were above 90% and 122%, respectively. For the same compound, the half-inhibitory concentration (IC50) in [3] was found to be 1.8 µM. For the same compound, the result in the test with OCI-Ly3 was inactive.
On to `COc1cccc2nc(-c3cccs3)nc(NN3C(=O)C=C(C)C3=O)c12` [AS-602868], for which the outcome (in test [5]; in test [6]; in the test on OCI-Ly3; in test [7]) was inactive. Besides, in test [3], inhibition was half-maximal at 2 µM (IC50).
For the compound `Cc1cnc2c3c(ccc2c1)-c1ccccc1S(=O)(=O)N3`, in [2], the Efficacy worked out at 32%. Besides, in test [3], inhibition was half-maximal at 8.1 µM (IC50). Besides, the result with OCI-Ly3 was inactive.
In [1], `COc1ccc(S(=O)(=O)Nc2cccc3ccc(C)nc23)c([N+](=O)[O-])c1` registered an Efficacy of 78%.
For `O=S(=O)(Nc1cccc2cccnc12)c1ccc(Cl)s1`, the figures for the Efficacy in test [1] and in [2] were above 90% and 190%, respectively. For the same compound, the results for the IC50 in test [3] and in test [4] were 1 µM and above 57 µM, respectively.
As for `Cc1ccc2ccc3c(c2n1)NS(=O)(=O)c1ccc(C(F)(F)F)cc1-3`, the Efficacy in test [1] is above 90%; in test [2] it was 700%. In addition, the IC50 in [3] is 3.6 µM. Also, the result in the test on OCI-Ly3 was inactive.
Regarding `COc1ccc2c(c1)-c1ccc3cccnc3c1NS2(=O)=O`, the Efficacy is above 90% in [1] and 20% in test [2]. The compound further yielded a half-maximal inhibitory concentration (IC50) in [3] of 1.3 µM. Moreover, the result with OCI-Ly3 was inactive.
The matching figures for `O=[N+]([O-])c1ccccc1S(=O)(=O)Nc1cccc2cccnc12`: above 90%, 620%, 10 µM and “inactive”.
Consider `O=S1(=O)Nc2c(ccc3cccnc23)-c2cc(C(F)(F)F)ccc21`, for which the results for the Efficacy in test [1] and in test [2] were above 90% and 32%, respectively. The compound also had an IC50 in test [3] of 1.2 µM. Also, the result in the test on OCI-Ly3 was inactive.
The matching figures for `O=S(=O)(Nc1cccc2cccnc12)c1cccs1`: above 90%, 250%, 7 µM and “inactive”.
Take `COc1cc(NS(=O)(=O)c2ccc(C)cc2N)c2nc(C)ccc2c1`: the result (in test [5]; with OCI-Ly3) was inactive. This compound also came in with an Efficacy in [2] of 23%. This compound also came in with an IC50 in test [3] above 57 µM.
On to `O=[N+]([O-])c1cc(C(F)(F)F)ccc1S(=O)(=O)Nc1cccc2cccnc12`, for which the figures for the Efficacy in test [1] and in [2] were above 90% and 200%, respectively. The IC50 is 1.3 µM in test [3] and above 57 µM in test [4].
In the case of `Cc1ccc2cccc(NS(=O)(=O)c3ccccc3[N+](=O)[O-])c2n1`, the Efficacy in [1] was above 90%; in test [2], 200%. The same compound registered an IC50 in test [3] of 6 µM. In addition, the outcome in the test with OCI-Ly3 was inactive.
On to `Cc1ccc([N+](=O)[O-])cc1S(=O)(=O)Nc1cccc2cccnc12`, for which the Efficacy was above 90% in test [1] and 18% in [2]. Besides, the IC50 in test [3] was 1.8 µM; in test [4], above 57 µM.
In the case of `O=S(=O)(Nc1cccc2cccnc12)c1ccc(Br)s1`, the Efficacy was above 90% in test [1] and 170% in test [2]. In addition, in [3], the midpoint of inhibition, the IC50, lay at 3.4 µM. In addition, in the test with OCI-Ly3, the result was inactive.
Turning to `Cc1ccc2cccc(NS(=O)(=O)c3ccc(Br)s3)c2n1`, the Efficacy in test [1] worked out at 75%; in test [2], 22%. The figures for the IC50 in test [3] and in [4] were 5 µM and above 57 µM, respectively.
For the compound `Cc1ccc2ccc3c(c2n1)NS(=O)(=O)c1ccc(O)cc1-3`, the Efficacy in test [1] was above 90%; in test [2], 120%. Further, the concentration for half-maximal inhibition (IC50) in test [3] was 6.7 µM; in test [4], above 57 µM.
For `Cc1ccc2cccc(NS(=O)(=O)c3ccc(Cl)s3)c2n1`, in that order: above 90%, 60%, 1.3 µM and above 10 µM.
For `COc1ccc2c(c1)-c1ccc3ccc(C)nc3c1NS2(=O)=O`, in that order: above 90%, 200%, 3.2 µM and above 57 µM.
In the case of `Cc1ccc2cccc(NS(=O)(=O)c3ccccc3N)c2n1`, the figures for the Efficacy in [1] and in test [2] were above 90% and 250%, respectively. Further, in test [3], it took 5.5 µM to reach half-maximal inhibition (IC50). In the test with OCI-Ly3, the outcome was inactive.
Regarding `Cc1ccc2cccc(NS(=O)(=O)c3cc([N+](=O)[O-])ccc3C)c2n1`, the result (in [5]; in the test on OCI-Ly3) was inactive. Also, in test [3], the IC50 is above 57 µM.
With `Nc1ccccc1S(=O)(=O)Nc1cccc2cccnc12`, the Efficacy was above 90% in test [1] and 300% in [2]. Moreover, the values for the IC50 in [3] and in test [4] were 13.5 µM and above 57 µM, respectively.
With `COc1cc2cccnc2c2c1-c1cc(C)ccc1S(=O)(=O)N2`, the results for the Efficacy in test [1] and in test [2] were above 90% and 34%, respectively. Further, 2 µM corresponded to half-maximal inhibition in test [3] (IC50). The result in the test with OCI-Ly3 was inactive.
For `O=[N+]([O-])c1ccc(S(=O)(=O)Nc2cccc3cccnc23)cc1`, the results for the Efficacy in test [1] and in test [2] were above 90% and 560%, respectively. Also, the IC50 in test [3] turned out to be 5 µM. The outcome in the test on OCI-Ly3 was inactive.
Take `CC(C)C[C@@H](C=O)NC(=O)[C@H](CC(C)C)NC(=O)[C@H](CC(C)C)NC(=O)OCc1ccccc1` [MG-132] (Cbz-Leu-Leu-Leu-aldehyde): the Efficacy in test [2] amounted to 100%. The IC50 in [3] was 0.6 µM; in [4] it was above 10 µM.
Consider `Cc1ccc(S(=O)(=O)Nc2cccc3cccnc23)c([N+](=O)[O-])c1`, for which the Efficacy was above 90% in test [1] and 275% in [2]. For the same compound, the half-inhibitory concentration (IC50) in test [3] is 6 µM; in [4] it was above 57 µM.
With `O=S(=O)(Nc1cccc2cccnc12)c1ccccc1`, the figures for the Efficacy in test [1] and in test [2] were above 90% and 350%, respectively. In [3], this compound displayed an IC50 of 8 µM. In addition, the outcome with OCI-Ly3 was inactive.
`Cc1ccc(S(=O)(=O)/C=C/C#N)cc1` showed an Efficacy in [1] above 90%.
Regarding `[O-][S+](c1ccccc1)c1ccc2nnnn2n1` (centres undefined), the result in the test on HUVEC was Active.
For the compound `COc1cnc2c3c(ccc2c1)-c1ccccc1S(=O)(=O)N3`, the Efficacy in [1] was above 90%.
Regarding `COc1cc(NS(=O)(=O)c2ccc(C)cc2[N+](=O)[O-])c2ncccc2c1`, the Efficacy in test [1] is above 90%; in test [2], 60%. The IC50 in test [3] is 4 µM; in test [4] it was above 57 µM.

Values taken from ChEMBL document CHEMBL1142284, “Identification of N-(quinolin-8-yl)benzenesulfonamides as agents capable of down-regulating NFkappaB activity within two separate high-throughput screens of NFkappaB activation” (Bioorg Med Chem Lett, 2008).
